Source: PubChem (several laboratories)
Runt-CBFb FRET – inhibitors of RUNX1 Runt–CBFb binding, primary screen, biochemical, FRET, Cerulean-Runt, Venus-CBFb, uHTS | Runt-related transcription factor 1 (Homo sapiens) + Core-binding factor subunit beta … | Cerulean-Runt/Venus-CBFb FRET ratio 530/480, 1 h | inhibition, % at 20 µM | 0.46% of 220,000 active | AID 1496, 2009;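 active means inhibition over about 50% at 20 µM in the single-dose screen, limit read from the data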;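 further: 0% = DMSO wells and 100% = excess unlabeled CBFb competitor control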
Target sequence (Q01196 whole entry, looked up): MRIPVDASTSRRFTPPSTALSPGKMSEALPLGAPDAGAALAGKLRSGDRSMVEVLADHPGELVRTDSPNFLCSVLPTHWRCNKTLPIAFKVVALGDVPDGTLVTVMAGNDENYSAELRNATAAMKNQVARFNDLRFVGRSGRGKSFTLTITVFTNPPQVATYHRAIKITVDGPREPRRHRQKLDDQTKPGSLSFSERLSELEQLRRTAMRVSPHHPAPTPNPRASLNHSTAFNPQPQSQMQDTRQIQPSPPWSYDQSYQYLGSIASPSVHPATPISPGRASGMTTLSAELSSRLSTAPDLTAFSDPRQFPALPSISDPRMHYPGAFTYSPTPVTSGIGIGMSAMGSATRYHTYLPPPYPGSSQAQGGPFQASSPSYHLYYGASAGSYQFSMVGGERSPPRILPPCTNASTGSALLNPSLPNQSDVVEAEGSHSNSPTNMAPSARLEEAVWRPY
Target sequence (Q13951 whole entry, looked up): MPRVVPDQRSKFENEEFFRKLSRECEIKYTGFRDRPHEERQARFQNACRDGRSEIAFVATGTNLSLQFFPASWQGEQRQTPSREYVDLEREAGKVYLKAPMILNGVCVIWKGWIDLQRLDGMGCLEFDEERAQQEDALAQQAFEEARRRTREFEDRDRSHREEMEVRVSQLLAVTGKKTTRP
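Schedule: protein complex preformed 1 h, compound exposure 1 h, room temperature, dark; test system: Cerulean-labeled Runt domain protein; amount: 100 nM per protein; buffer or medium: Tris 50 mM pH 7.5, KCl, K2SO4, 0.01% BSA; read-out: loss of energy transfer signal; detection: FRET fluorescence; controls: 5 µM unlabeled CBFb as full-inhibition high control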
VIM-2 inhibitor – VIM-2 metallo-beta-lactamase inhibitors, primary screen, biochemical, epi-absorbance readout, Pseudomonas aeruginosa enzyme | purified VIM-2, nitrocefin hydrolysis, epi-absorbance fluorescence | inhibition, % at 5.6 µM | 0.89% of 290,000 active | AID 1527, 2009;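 active means inhibition above the mean of all tested compounds plus 3 SD, cutoff set per screening run, cut at about 7.5% in these data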;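 further: red hydrolysis product quenches plate fluorescence so inhibitors raise well fluorescence; 0% = enzyme with DMSO and 100% = DMSO without enzyme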
IMP-1 inhibitor – IMP-1 metallo-beta-lactamase inhibitors, primary screen, biochemical, epi-absorbance readout, Pseudomonas aeruginosa enzyme | AID 1556, 2009 | 0.45% of 290,000 active | metallo-beta-lactamase IMP-1 (Pseudomonas aeruginosa) | purified IMP-1, nitrocefin hydrolysis, epi-absorbance fluorescence | inhibition, % at 5.6 µM;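 active means inhibition above the mean plus 3 SD of all compounds in the same screening run, cut at about 4.5% in these data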;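 further: 0% = IMP-1 with DMSO and 100% = DMSO wells lacking enzyme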
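assay system = purified recombinant IMP-1 metallo-beta-lactamase enzyme | schedule = 15 min preincubation plus 25 min reaction at 25 °C | signal = Epi-absorbance fluorescence, 480 nm excitation, 530 nm emission | read-out basis = percent inhibition from optical density relative to buffer-blank wells | controls = IMP-1 with DMSO as 0%, enzyme-free DMSO as 100%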
Runt-SMMHC FRET – inhibitors of RUNX1 Runt–CBFb-SMMHC binding, primary screen, biochemical, FRET, Cerulean-Runt, Venus-CBFb-SMMHC, uHTS. Runt-related transcription factor 1 (Homo sapiens) + Core-binding factor subunit beta …. Cerulean-Runt/Venus-CBFb-SMMHC FRET ratio 530/480, 1 h. inhibition, % at 20 µM. 0.74% of 220,000 active. AID 1434, 2008;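 active means mean inhibition across duplicate retests at 20 µM reaching about 50%, limit read from the data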;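 further: 0% = DMSO wells and 100% = wells with excess untagged CBFb-SMMHC; inhibitors lower the FRET ratio by blocking Runt binding to CBFb-SMMHC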
RanGTP-Impb inh – inhibitors of RanGTP-importin-beta interaction, primary screen, biochemical, FRET, CFP-Ran, YFP-importin-beta, homogeneous | cell-free CFP-Ran/YFP-importin-beta FRET ratio | inhibition, % (no concentration beside the values) | 1.1% of 300,000 active | AID 2216, 2009;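 active means more than half of the replicate wells show a fall in the fluorescence ratio signal beyond about 16%, limit read from the data, passing the limit was not always enough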;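 further: 0% = DMSO wells and 100% = Ran loaded with GDP instead of GTP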
* = called active by the depositor. Compounds with a hit are over-represented: about 2.6% of the library has one in this group of screens.

`Cc1cc(/C=c2/sc3nc4ccccc4n3c2=O)c(C)n1-c1ccccn1` gave Runt-CBFb FRET 8, VIM-2 inhibitor 0, IMP-1 inhibitor -5, Runt-SMMHC FRET 6 and RanGTP-Impb inh 16*.
CC1CCN(CCCNC(=O)c2ccc3c(Cl)c4c(nc3c2)CCCC4)CC1 was read as Runt-CBFb FRET 4, VIM-2 inhibitor 11*, IMP-1 inhibitor -1, Runt-SMMHC FRET 0 and RanGTP-Impb inh 0.
COc1ccc(-c2c(C)nn3c(Cl)c(C)c(C)nc23)cc1 was read as VIM-2 inhibitor 8.7*, IMP-1 inhibitor -1 and RanGTP-Impb inh 4.
For CCCN(CC(=O)Nc1ccc(F)c(F)c1F)C(=O)CCc1nc2ccccc2c(=O)[nH]1 the results were RanGTP-Impb inh -1.
COC(=O)c1ccc(CSc2ccc3nnc(-c4cccc(F)c4)n3n2)o1 was read as Runt-CBFb FRET -6, VIM-2 inhibitor 8.4*, IMP-1 inhibitor -3, Runt-SMMHC FRET -4 and RanGTP-Impb inh 4.
For Cn1cccc1C1NC(=O)c2c(sc3c2CCC(C(C)(C)C)C3)N1 (stereo not drawn) the results were Runt-CBFb FRET 3, VIM-2 inhibitor -2, IMP-1 inhibitor -3, Runt-SMMHC FRET 1 and RanGTP-Impb inh -2.
`CCN1C=C(C(=O)OC)C(c2cccc(C)c2)C(C(=O)OC)=C1` gave Runt-CBFb FRET 49, VIM-2 inhibitor -3, IMP-1 inhibitor -4, Runt-SMMHC FRET 61* and RanGTP-Impb inh 4.
COCCNC(=O)c1ccc2c(Cl)c3c(nc2c1)CCC3 was read as VIM-2 inhibitor 3, IMP-1 inhibitor -3 and RanGTP-Impb inh 2.
`CCC1(c2ccc(F)cc2)NC(=O)N(CC(=O)NCC(=O)Nc2cccc(C)c2C)C1=O` (stereo not drawn) gave RanGTP-Impb inh 3.
COc1ccc(Cl)cc1Nc1cc(C)nc2nc(C)nn12 was read as Runt-CBFb FRET 1, VIM-2 inhibitor 10.0*, IMP-1 inhibitor -3, Runt-SMMHC FRET 4 and RanGTP-Impb inh 0.
Screening Nc1nnc(-c2cc3c(ccc4ccccc43)oc2=O)s1 returned Runt-CBFb FRET 20, VIM-2 inhibitor 2, IMP-1 inhibitor -2 and Runt-SMMHC FRET 92*.
Screening COc1ccc(S(=O)(=O)NC(C)C(=O)N2CCCC2)cc1C (stereo not drawn) returned VIM-2 inhibitor -3, IMP-1 inhibitor -4 and RanGTP-Impb inh -3.
For CCc1c(C)c(C#N)c2nc3ccccc3n2c1NCC1CCCO1 (stereo not drawn) the results were Runt-CBFb FRET 35, VIM-2 inhibitor 7.8*, IMP-1 inhibitor -1, Runt-SMMHC FRET 65* and RanGTP-Impb inh 7.
For COc1cc2c(cc1OC)C1(Nc3c-2c(C)nn3-c2ccccc2)C(=O)Nc2ccccc21 (stereo not drawn) the results were Runt-CBFb FRET 3, VIM-2 inhibitor -2, IMP-1 inhibitor -3 and Runt-SMMHC FRET -3.
For CCc1cccc(C)c1NC(=O)COC(=O)c1c2c(nc3ccccc13)/C(=C\c1cccs1)CCC2 the results were Runt-CBFb FRET -11, VIM-2 inhibitor -3, IMP-1 inhibitor -3, Runt-SMMHC FRET -24 and RanGTP-Impb inh 4.
`COc1ccc2nccc(/C=C/c3ccnc4ccc(OC)cc34)c2c1` gave Runt-CBFb FRET 0, VIM-2 inhibitor 1, IMP-1 inhibitor -2, Runt-SMMHC FRET 82* and RanGTP-Impb inh 61*.
`Cc1sc2ncn3c(C)nnc3c2c1C` gave Runt-CBFb FRET -1, VIM-2 inhibitor 10.0*, IMP-1 inhibitor -1, Runt-SMMHC FRET -2 and RanGTP-Impb inh 8.
For O=C(NNC1CC(=O)N(c2ccccc2)C1=O)c1ccccc1Cl (stereo not drawn) the results were Runt-CBFb FRET 0, VIM-2 inhibitor -2, IMP-1 inhibitor -2, Runt-SMMHC FRET 1 and RanGTP-Impb inh 1.
`Cc1ncc([N+](=O)[O-])n1CCOC(=O)c1ccc(Cl)cc1Cl` gave Runt-CBFb FRET -1, VIM-2 inhibitor 9.7*, IMP-1 inhibitor -3, Runt-SMMHC FRET 4 and RanGTP-Impb inh -2.
For Cc1cc(/C=c2\sc3nc4ccccc4n3c2=O)c(C)n1-c1ccc(C(=O)O)cc1 the results were Runt-CBFb FRET 18, VIM-2 inhibitor 6, IMP-1 inhibitor -3, Runt-SMMHC FRET 38 and RanGTP-Impb inh inconclusive.
For CC(C)(C)C(=O)NC(=S)N1CCCC1 the results were Runt-CBFb FRET -2, VIM-2 inhibitor -1, IMP-1 inhibitor -3, Runt-SMMHC FRET 3 and RanGTP-Impb inh 1.
For O=C(CCCN1C(=O)C2CC=CCC2C1=O)Nc1cccc(F)c1 (stereo not drawn) the results were VIM-2 inhibitor -4, IMP-1 inhibitor -1 and RanGTP-Impb inh -1.
Cn1cccc1C(=O)/C(C#N)=C/c1ccc(F)cc1 was read as VIM-2 inhibitor -2, IMP-1 inhibitor -2 and RanGTP-Impb inh -1.
Screening Cc1ccc(NC(NC(=O)OCCn2c([N+](=O)[O-])cnc2C)C(Cl)(Cl)Cl)cc1 (stereo not drawn) returned Runt-CBFb FRET 0, VIM-2 inhibitor 1, IMP-1 inhibitor 1, Runt-SMMHC FRET -1 and RanGTP-Impb inh 18*.
Screening CC(C)CNC(=O)COC(=O)c1c2c(nc3ccccc13)/C(=C/c1cccs1)CC2 returned Runt-CBFb FRET -25, VIM-2 inhibitor 4, IMP-1 inhibitor 6.7*, Runt-SMMHC FRET -92 and RanGTP-Impb inh -74.
Screening CCCN(CCC)CCCNC(=O)c1ccc2c(Cl)c3c(nc2c1)CCC3 returned VIM-2 inhibitor 9.6*, IMP-1 inhibitor -3 and RanGTP-Impb inh -2.
NC(=O)c1ccc(NC(=O)COC(=O)c2c3c(nc4ccccc24)/C(=C\c2cccs2)CCC3)cc1 was read as Runt-CBFb FRET -21, VIM-2 inhibitor -1, IMP-1 inhibitor 0, Runt-SMMHC FRET -16 and RanGTP-Impb inh 16*.
`COc1ccc(C(=O)Nc2nnc(-c3ccco3)s2)cc1` gave Runt-CBFb FRET 23, VIM-2 inhibitor 1, IMP-1 inhibitor 7.3*, Runt-SMMHC FRET 18 and RanGTP-Impb inh -2.
For N#Cc1c(C(F)(F)F)cc(-c2cccs2)nc1SCC(=O)O the results were Runt-CBFb FRET 1, VIM-2 inhibitor 1, IMP-1 inhibitor 0, Runt-SMMHC FRET -7 and RanGTP-Impb inh 1.
Cc1ccc(/C=C2\SC(=S)N(c3cccnc3)C2=O)o1 was read as Runt-CBFb FRET 16, VIM-2 inhibitor 1, IMP-1 inhibitor 5.9*, Runt-SMMHC FRET -8 and RanGTP-Impb inh 5.
Screening CC(C)(C)C(=O)NC(=C(Cl)Cl)P(=O)(O)O returned Runt-CBFb FRET -9, VIM-2 inhibitor 10*, IMP-1 inhibitor 0 and Runt-SMMHC FRET -3.
`COC(=O)C1=CN(c2cc(C)cc(C)c2)C=C(C(=O)OC)C1c1cccc(F)c1` gave VIM-2 inhibitor -1, IMP-1 inhibitor -1 and RanGTP-Impb inh 4.
